Legend:
[1] = target: T1, MpPR10.5 protein (Marchantia polymorpha, UniProt A0A2R6WRE7); assay: Intrinsic tryptophan fluorescence binding assay
T1 sequence (A0A2R6WRE7 1-149): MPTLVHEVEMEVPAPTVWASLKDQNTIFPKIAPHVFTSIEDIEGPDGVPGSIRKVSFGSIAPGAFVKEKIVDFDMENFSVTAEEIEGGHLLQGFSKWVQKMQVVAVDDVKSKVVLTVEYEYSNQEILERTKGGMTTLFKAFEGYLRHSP
Method in brief: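 His-SUMO-tagged PR10 protein, expressed in E. coli Rosetta-Gami 2 and purified by IMAC and size exclusion, used at 1.1 μM in 20 mM Tris pH 8.5, 200 mM NaCl. DMSO stocks of test compound at eight levels (0–20 mM or 0–4 mM) were diluted 10× in buffer and added. Incubated 5 min at 22°C. Excitation 280 nm, emission 340 nm. Six replicates; buffer controls subtracted. |ΔF|/F0 versus concentration was fitted to a one-site specific binding model to give Kd.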

[2] = target: T1, MpPR10.5 protein; assay: Naringenin chalcone oxidation assay; format: physicochemical; details: pH 7.5, 30 min
Method in brief: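 Run in 20 mM Tris pH 7.5 or 8.5 with 200 mM NaCl, either as buffer alone or with 15 μM His-SUMO-tagged PR10 protein. A blank was recorded first. Test compound was added from a 1.4 mM DMSO stock to 10 μM final. UV–Vis spectra (190–840 nm, 1 cm path) were taken every 1 min for 30 min, following the 377 and 322 nm peaks.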

SMILES | affinity for MpPR10.5 (in words) [1] | Kd ([1]; Kd (dissociation constant), His-SUMO-MpPR10.5 fusion protein, 20 mM Tris pH 8.5, 200 mM NaCl, 22°C, nd = not detected) [µM] | stability under the experimental conditions (absorption peak at 322 nm) [2]
O=C(/C=C/c1ccc(O)c(O)c1)c1ccc(O)cc1O [Butein] | high affinity |  | 
O=C(O)/C=C/c1ccccc1 [Cinnamic acid] | very low affinity | > 119 | 
O=C(/C=C/c1ccc(O)cc1)c1ccc(O)cc1O [Isoliquiritigenin] | high affinity |  | 
O=C1C[C@@H](c2ccc(O)cc2)Oc2cc(O)cc(O)c21 [Naringenin] |  |  | remained completely stable
O=C(CCc1ccc(O)cc1)c1c(O)cc(O)cc1O [Phloretin] | high affinity |  | 
O=C(O)C=Cc1ccc(O)cc1 [p-Coumaric acid] | no affinity |  | 

— publication PMC12138178 (The New Phytologist, 2025)
